Screens from PubChem.
Hits are enriched below; roughly 3.5% of the tested compounds scored in any of these assays.
BB579 growth dn: yeast BB579 growth reduction in restrictive medium | inhibition, % at 10 µM | S. cerevisiae BB579 growth, OD615, 48 h | 140,000 tested, 0.51% active | AID 804;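 active means inhibition above a set limit, 3 SD over the mean compound inhibition, cut at about 44% in these data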
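Assay system: S. cerevisiae DeaD strain BB579 yeast. Medium: CSMM-D restrictive synthetic medium containing dextrose (glucose). Times: 4 h cell preincubation, 48 h compound exposure, 30 °C humidified. Signal: OD615 turbidity measurement. Benchmarks: positive control amphotericin B 10 µg/mL.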
b-catenin transl: alters nuclear translocation of beta-catenin in HeLa cells; immunofluorescence imaging; nuclear translocation activity, % at 5 µM; 190,000 tested, 0.3% active; AID 1665;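 active means nuclear translocation activity above 50% at 5 µM, with a well cell count of 50 or more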;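 further: per-cell ratio of nuclear to cytoplasmic median beta-catenin stain intensity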
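Test system: human HeLa cells, endogenous beta-catenin. Times: 24 h compound exposure, 37°C. Measured by: beta-catenin immunofluorescence imaging with DAPI.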
MT stabilize HCS: microtubule stabilization, imaging screen; HeLa tubulin immunostaining HCS, 24 h; share of cells brighter than vehicle mean+2SD; % tubulin-high responders, % at 10 µM; 200,000 tested, 0.83% active; AID 2205;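 active means plate Z-score above 3 for both tubulin-high and condensed-nucleus cell shares, with cell loss under 80%, at 10 µM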;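 further: anti alpha tubulin signal scored within the nucleus-defined area of each cell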
Efa HMGR inh: E. faecalis class II HMG-CoA reductase inhibition | purified E. faecalis HMGR, NADPH absorbance 340 nm kinetic | inhibition, % at 10 µM | 190,000 tested, 0.41% active;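 active means inhibition above a set limit, the median over all tested compounds plus 3 SD, cut at about 9.5% in these data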;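 further: enzyme runs in reverse so mevalonate oxidation gives rising NADPH absorbance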
Yeast life ext: yeast lifespan extension | S. cerevisiae growth with nicotinamide, OD615; deaD strain in restrictive glucose medium | inhibition of the nicotinamide effect, % at 10 µM | 130,000 tested, 0.68% active;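 active means inhibition above a set limit, placed 3 SD over the median of all compounds, cut at about 26% in these data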
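Buffer or medium: CSMM-D glucose medium, restrictive; test system: modified budding yeast, DeaD strain; compound: single dose 10 µM compound, 0.25% DMSO; schedule: culture preincubation 4 h, compound exposure 48 h, both 30 °C; detection: optical density (absorbance) at 615 nm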
RAM inhibit: blocks the yeast RAM network | S. cerevisiae dse1pr::URA3 reporter, 5-FOA growth OD615, 2 d; analog-sensitive cbk1-as2 kinase mutant strain | inhibition, % at 50 µM | 190,000 tested, 1.8% active;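 active means inhibition above a set limit, 3 SD over mean compound inhibition, cut at about 8.4% in these data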;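 further: inhibition rescues growth on 5-FOA so higher OD means more RAM inhibition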
Numbers stand for hits; ! = a repeat was not active.

Results for O=C(N/N=C/C=C/c1ccc2c(c1)OCO2)C(O)c1ccccc1 (stereo not drawn) ?
b-catenin transl: inactive

What do the screens show for `CN(c1ccccc1)c1ccc(/C=C/[N+](=O)[O-])cc1`?
BB579 growth dn: 100; b-catenin transl: inactive; MT stabilize HCS: inactive; Efa HMGR inh: inactive; Yeast life ext: inactive; RAM inhibit: inactive

What do the screens show for `O=C1NC(=Nc2ccccc2)S/C1=C\C=C\c1ccco1`?
BB579 growth dn: inactive; b-catenin transl: inactive; MT stabilize HCS: 17; Efa HMGR inh: inactive; Yeast life ext: inactive; RAM inhibit: inactive

What do the screens show for `COc1ccc(-c2csc(C)n2)cc1OC`?
BB579 growth dn: inactive; MT stabilize HCS: inactive; Efa HMGR inh: inactive; Yeast life ext: inactive; RAM inhibit: inactive

How did COc1ccc(N=c2ssnc2Cl)cc1 do in these assays?
BB579 growth dn: inactive; MT stabilize HCS: inactive; Efa HMGR inh: 16.2; RAM inhibit: inactive

Results for Cc1cccn2c(=O)c(C=NCCO)c(Nc3ccc(Cl)cc3)nc12 ?
b-catenin transl: inactive; MT stabilize HCS: inactive; Efa HMGR inh: inactive; RAM inhibit: 8.9

How did CC(C)(C)N/N=C/c1c(O)n(-c2ccc(Cl)cn2)c(=O)c2ccccc12 do in these assays?
BB579 growth dn: inactive; b-catenin transl: inactive; MT stabilize HCS: inactive; Efa HMGR inh: inactive; Yeast life ext: inactive; RAM inhibit: 8.5

How did O=S(=O)(Nc1c(S(=O)(=O)c2ccccc2)c2nc3ccccc3nc2n1C1CCCCC1)c1ccccc1 do in these assays?
BB579 growth dn: inactive; MT stabilize HCS: inactive; Efa HMGR inh: inactive; Yeast life ext: 27.4; RAM inhibit: inactive

What do the screens show for `O=C(Nc1ccc(F)cc1)c1ccc(CSc2ccccc2)o1`?
BB579 growth dn: inactive; b-catenin transl: inactive; MT stabilize HCS: inactive; Efa HMGR inh: inactive; Yeast life ext: inactive; RAM inhibit: inactive

What do the screens show for `Cc1cc(C(=O)Cn2c(CO)nc3ccccc32)c(C)n1C`?
b-catenin transl: inactive

Results for COc1ccccc1Nc1ncc(-c2cccs2)s1 ?
BB579 growth dn: inactive; b-catenin transl: 106.6; MT stabilize HCS: inactive; Efa HMGR inh: inactive; Yeast life ext: inactive; RAM inhibit: 9.9

What do the screens show for `Cc1cc(Oc2ccccc2)nc(-c2ccccc2)n1`?
BB579 growth dn: inactive; b-catenin transl: inactive; MT stabilize HCS: inactive; Efa HMGR inh: inactive; Yeast life ext: inactive; RAM inhibit: inactive

How did c1ccc2c(SCc3cn4ccccc4n3)nncc2c1 do in these assays?
b-catenin transl: inactive; MT stabilize HCS: inactive; Efa HMGR inh: inactive; RAM inhibit: inactive

How did Cc1cccc(C=Nc2ccc3c(c2)oc2ccccc23)c1O do in these assays?
BB579 growth dn: inactive; b-catenin transl: inactive; MT stabilize HCS: inactive; Efa HMGR inh: inactive; Yeast life ext: inactive; RAM inhibit: inactive

Results for COc1ccc(OC)c(Nc2nc(-c3ccccc3O)nc3ccccc23)c1 ?
b-catenin transl: inactive; MT stabilize HCS: inactive; Efa HMGR inh: inactive; RAM inhibit: 9.7

Results for CC(C)(CO)NC(=O)CC1C(=O)NCCN1CC(c1ccccc1)c1ccccc1 (stereo not drawn) ?
b-catenin transl: inactive; Efa HMGR inh: 10.3; RAM inhibit: inactive

How did COCCn1cnc2c1c(=O)n(CC(=O)OCC#N)c(=O)n2Cc1ccccc1 do in these assays?
b-catenin transl: inactive; MT stabilize HCS: inactive; Efa HMGR inh: inactive; RAM inhibit: inactive

What do the screens show for `Cc1ccc(C)c2[nH]c(=O)c(CCNC(=O)c3cc4ccccc4o3)cc12`?
BB579 growth dn: inactive; b-catenin transl: inactive; MT stabilize HCS: inactive; Efa HMGR inh: inactive; Yeast life ext: inactive; RAM inhibit: 8.5

What do the screens show for `Cc1ccc(N2NC(=O)/C(=C\c3cc4c(cc3[N+](=O)[O-])OCO4)C2=O)cc1C`?
BB579 growth dn: inactive; b-catenin transl: inactive; MT stabilize HCS: inactive; Efa HMGR inh: inactive; Yeast life ext: 48.6; RAM inhibit: inactive

What do the screens show for `O=C(O)C1C2C=CC(O2)C1C(=O)NC1CCCc2ccccc21` (stereo not drawn)?
BB579 growth dn: 77; b-catenin transl: inactive; MT stabilize HCS: inactive; Efa HMGR inh: inactive; Yeast life ext: inactive; RAM inhibit: inactive

How did O=C(Oc1cccccc1=O)c1ccccc1 do in these assays?
b-catenin transl: inactive; MT stabilize HCS: inactive; Efa HMGR inh: inactive; RAM inhibit: inactive

What do the screens show for `Cc1nc2c(o1)CCc1ccccc1C2N1CCN(C)CC1` (stereo not drawn)?
BB579 growth dn: inactive; b-catenin transl: inactive; MT stabilize HCS: inactive; Efa HMGR inh: 9.5!; Yeast life ext: inactive; RAM inhibit: inactive

What do the screens show for `C=C(C)COc1ccc(-c2[nH]ncc2-c2ccc(OC)cc2)c(O)c1`?
b-catenin transl: inactive

How did Nc1ncnc2c1cnn2C1CCCCC1 do in these assays?
b-catenin transl: inactive

What do the screens show for `COc1cc([N+](=O)[O-])ccc1NC(=O)CCCOc1ccccc1`?
BB579 growth dn: inactive; b-catenin transl: inactive; MT stabilize HCS: inactive; Efa HMGR inh: inactive; Yeast life ext: inactive; RAM inhibit: inactive

Results for COC(=O)c1nc(-c2ccccc2)oc1N1CCOCC1 ?
b-catenin transl: inactive; MT stabilize HCS: inactive; Efa HMGR inh: inactive; RAM inhibit: inactive

Results for CCOC(=O)c1oc2ccc(CNC3CCCCC3)c(Cl)c2c1C ?
BB579 growth dn: inactive; b-catenin transl: inactive; MT stabilize HCS: inactive; Efa HMGR inh: inactive; RAM inhibit: inactive

How did CN(C)c1ccc(NC(=O)CSCc2nc3c(nnn3Cc3ccc(F)cc3)c(=O)[nH]2)cc1 do in these assays?
BB579 growth dn: inactive; MT stabilize HCS: inactive; Efa HMGR inh: inactive; Yeast life ext: inactive; RAM inhibit: inactive

How did Cc1ccc(C(=O)CSc2nnc(-c3c[nH]c4ccccc34)o2)cc1 do in these assays?
BB579 growth dn: inactive; b-catenin transl: inactive; MT stabilize HCS: inactive; Efa HMGR inh: inactive; Yeast life ext: inactive; RAM inhibit: inactive

Results for CC(Nc1ccc(Cl)cc1)c1cc(Cl)ccc1O (stereo not drawn) ?
BB579 growth dn: inactive; b-catenin transl: inactive; MT stabilize HCS: inactive; Efa HMGR inh: inactive; RAM inhibit: inactive

How did CCN(CC)S(=O)(=O)c1ccc(C)c(C(=O)Oc2cccc(-c3cnc4ccccc4n3)c2)c1 do in these assays?
BB579 growth dn: inactive; b-catenin transl: inactive; MT stabilize HCS: inactive; Efa HMGR inh: inactive; Yeast life ext: inactive; RAM inhibit: 9.3

Results for O=C(N/N=C/c1ccc(Cl)cc1Cl)Nc1ccccc1 ?
BB579 growth dn: inactive; b-catenin transl: inactive; MT stabilize HCS: 18.9; Efa HMGR inh: inactive; Yeast life ext: inactive; RAM inhibit: inactive

How did O=c1[nH]c(NCc2ccco2)nnc1Cc1ccccc1Cl do in these assays?
BB579 growth dn: inactive; b-catenin transl: inactive; MT stabilize HCS: 59; Efa HMGR inh: inactive; Yeast life ext: inactive; RAM inhibit: inactive

What do the screens show for `CCOc1cc(C2C3=C(CCCC3=O)N(CCC(=O)O)C3=C2C(=O)CCC3)ccc1OS(=O)(=O)c1ccc(C)cc1`?
BB579 growth dn: inactive; b-catenin transl: inactive; MT stabilize HCS: inactive; Efa HMGR inh: inactive; Yeast life ext: inactive; RAM inhibit: inactive
